Screening data deposited in PubChem BioAssay by several laboratories.
MsrA inhibitor – inhibits bovine methionine sulfoxide reductase A; purified bovine MsrA, absorbance read-out; inhibition, % at 15.5 µM; hit rate 0.75% among 360,000; AID 651718;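 also: 0% = vehicle wells with enzyme and 100% = reference inhibitor wells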
m5-HT2A agonist – agonists of mouse serotonin 5-HT2A receptor (HTR2A); P35363; CHO-K1 mHTR2A beta-arrestin complementation, luminescence; percent of 30 µM serotonin response; activation, % at 7.6 µM; hit rate 0.66% among 360,000;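 active = activation above a run cutoff, the mean activation of all tested compounds plus 3 SD, cut at about 14% in these data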;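 also: 0% = plate median of compound wells and 100% = 30 µM serotonin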
AHR activator – activates the human aryl hydrocarbon receptor | P35869 | AHR-responsive luciferase reporter cells, luminescence | activation, % at 5 µM | hit rate 2.5% among 320,000 | AID 2796; in the data active = activation above about 47%;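 also: 0% = vehicle wells and 100% = reference agonist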
AI-2 QS mod – Vibrio harveyi AI-2 quorum sensing modulation. Vibrio harveyi JMH597 AI-2 luminescence/OD600 ratio, 9 h; stronger effect = lower value; strain lacks LuxN and CqsS sensors; 0 = neutral-control median. activity change, % at 7.5 µM. hit rate 0.4% among 300,000; in the data active = activity change below about -75%, passing the limit was not always enough;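 also: luminescence divided by OD600 gain over 9 h not by final OD600 alone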
bovine MsrA act – activators of bovine methionine sulfoxide reductase A; purified bovine MsrA, absorbance read-out; activation, % at 10.6 µM; hit rate 0.3% among 360,000; AID 602163; in the data active = activation above about 7.5%;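 also: 0% = vehicle and 100% = reference activator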
TbMetRS inhib – Trypanosoma brucei MetRS inhibition; inhibition, % at 11.9 µM; hit rate 0.4% among 360,000; purified T. brucei MetRS, ATP depletion, Kinase-Glo luminescence;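 active = inhibition above a per-plate cutoff of the control wells' mean inhibition plus 3 SD, cut at about 5.5% in these data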;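 also: 0% = DMSO wells median and 100% = median of wells with control inhibitor compound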
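technique = Kinase-Glo luminescence, ATP depletion format | system = purified MetRS (methionyl-tRNA synthetase) enzyme from Trypanosoma brucei | timing = 15 min preincubation, 2 h reaction, all 25 °C | evaluation = percent inhibition versus plate control medians | dosing = single dose, 11.9 µM final nominal, 0.9% final DMSO | also added = substrates ATP, L-methionine and bulk Escherichia coli tRNA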
MsrA conf – bovine MsrA inhibition, confirmed | shares compounds with MsrA inhibitor | purified bovine MsrA, absorbance read-out | inhibition, % at 15.5 µM | hit rate 41% among 2,300 | AID 651822;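 also: coupled to thioredoxin reductase with NADPH and selenocystamine and DMSO as substrate; 0% = vehicle only and 100% = full effect of reference inhibitor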
An asterisk follows results filed as active; . = no result given. This is a sample that favours compounds with a hit; in the whole collection about 4.4% have one here. Rule as the data show it, unless noted: active = inhibition above about 4.5%; inactive = the rest.

SMILES | MsrA inhibitor | m5-HT2A agonist | AHR activator | AI-2 QS mod | bovine MsrA act | TbMetRS inhib | MsrA conf
C=CCN1N=C(/C=C/c2ccc(OC)cc2)CCC1=O | 7.8* | 0 | 11 | 12 | -2 | 0 | 4.6*
Cc1cc(NC(=O)C(C)SCC(=O)OCc2c(Cl)cccc2Cl)no1 (centres undefined) | 0 | 4 | -1 | 18 | -3 | 0 | .
COc1cc(/C=N/NC(=O)/C(=C\c2ccc3c(c2)OCO3)NC(=O)c2ccccc2)ccc1O | 8.7* | -3 | 69* | 29 | -7 | 0 | 4.9*
Cn1cnc([N+](=O)[O-])c1S(=O)(=O)Oc1ccc(Cl)cc1 | 23* | 5 | . | . | -1 | 0 | 13*
O=C(N/N=C/c1ccccn1)c1ccco1 | 0 | -2 | 3 | 10 | 0 | 0 | .
O=C1OC(c2cccs2)=N/C1=C/c1ccc(-c2cccc(C(=O)O)c2)o1 | 4 | -2 | . | . | -5 | 0 | .
CCC(c1nnnn1-c1ccc2c(c1)OCCO2)N1CCN(C(=O)C2CCCO2)CC1 (centres undefined) | 0 | 1 | . | . | -2 | 0 | .
CC(=O)c1ccc(N2CCN(C(=O)c3ccc(Cn4c(=S)[nH]c5ccc(N6CCOCC6)cc5c4=O)cc3)CC2)cc1 | 5.0* | 2 | 9 | 51 | -5 | 0 | 4.8*
Cc1ccc(Nc2n[nH]c(C)c2[N+](=O)[O-])cc1C | 11* | 3 | 39 | 16 | -8 | -1 | 8.2*
COc1cc(OC)cc(-c2nnc(SCc3ccc(C(=O)O)cc3)o2)c1 | -1 | 1 | 0 | 25 | -5 | -1 | .
CCCCCCCNC(=O)C1(CC2CC(c3ccc(Cl)cc3)=NO2)CCN(C(=O)OC(C)(C)C)CC1 (centres undefined) | 0 | -8 | 5 | -7 | -2 | 0 | .
Cn1c2ccccc2c2cc(/C=C(\NC(=O)c3ccccc3)C(=O)O)ccc21 | 3 | 2 | 13 | 4 | -7 | -1 | .
COc1cccc(/C=N/Nc2snc(SC)c2C#N)c1O | 1 | 5 | 39 | 20 | -6 | 1 | .
O=C(N=Nc1c(O)[nH]c2ccccc12)c1ccco1 | 6.8* | -1 | 34 | 16 | -9 | -1 | 5.0*
COc1cccc(N=CC2=C(O)CC(C)(C)CC2=O)c1 | 6.2* | 2 | 5 | 26 | -2 | 0 | 4
CSc1nc(-c2ccc(Cl)cc2)nn1S(=O)(=O)c1ccccc1 | 0 | -3 | 15 | 11 | -8 | -1 | .
O=C1CC(C(=O)Nc2ccc(F)cc2)S/C(=N\N=C\c2ccco2)N1 (centres undefined) | 6.3* | -4 | 4 | 35 | -5 | 0 | 5.0*
COCC(C)n1c(COc2ccccc2F)nnc1SCC(=O)Nc1oc(C)c2c(C)n[nH]c(=O)c12 (centres undefined) | 0 | -7 | 6 | 2 | -1 | -1 | .
O=C(NC1CCCCC1)c1cc(S(=O)(=O)N2CCOCC2)ccc1Cl | 1 | 2 | 0 | -11 | -14 | -2 | .
O=Cc1c(-c2ccc(F)cc2)nc2ccccn12 | 9.1* | 1 | 70* | 41 | -1 | 0 | 3
CCOC(=O)N1CCC(Nc2c(-c3ccc(C)cc3)c(=O)c2=O)CC1 | 4.9* | -8 | 2 | 9 | -4 | 0 | 3
O=c1[nH]c(=S)[nH]cc1S(=O)(=O)c1cccc(Cl)c1 | 5.8* | 8 | . | 16 | 3 | -1 | 3
COc1ccccc1S(=O)(=O)N(C)C[C@H]1OCc2cnnn2CCCC(=O)N([C@H](C)CO)C[C@H]1C | 0 | -1 | . | . | -3 | 1 | .
O=C(NCCN1CCOCC1)c1ccc(=O)oc1 | 5.4* | -1 | 1 | 14 | -6 | 0 | 4
Cc1cc(Br)c2nc(-c3cccc(Br)c3)c(Cc3cccc(Cl)c3)n2c1 | 0 | . | . | . | . | . | .
O=C(O)CC/C(=N\Nc1ccc(S(=O)(=O)N2CCCC2)cc1[N+](=O)[O-])c1cccs1 | 4.8* | 1 | . | . | -4 | 0 | 5
Cc1nn(-c2ccccc2)c(Cl)c1/C=N/NC(=O)c1cccnc1 | 0 | 2 | 34 | -4 | -1 | 0 | .
